RanGTP-Impb inh: disruptors of Ran-importin-beta complex formation – biochemical, FRET, CFP-Ran, YFP-importin-beta, homogeneous, primary screen; cell-free CFP-Ran/YFP-importin-beta FRET ratio; inhibition, % (concentration not given with the values); actives 1.1% (n = 300,000); AID 2216;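 active means more than half of the replicate wells show a fall in the fluorescence ratio signal beyond about 16%, limit read from the data, passing the limit was not always enough; inconclusive means exactly half of the replicate wells pass the set limit; inactive means fewer than half of replicates pass the limit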;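 further: 0% = DMSO wells and 100% = Ran loaded with GDP instead of GTP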
Runt-SMMHC FRET: inhibitors of human RUNX1 Runt domain binding to CBFb-SMMHC | Q01196+Q13951 | Cerulean-Runt/Venus-CBFb-SMMHC FRET ratio 530/480, 1 h | inhibition, % at 20 µM | actives 0.74% (n = 220,000);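 active means mean inhibition across duplicate retests at 20 µM reaching about 50%, limit read from the data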;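 further: 0% = DMSO wells and 100% = wells with excess untagged CBFb-SMMHC; inhibitors lower the FRET ratio by blocking Runt binding to CBFb-SMMHC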
Wee1 degr inh: inhibitors of human Wee1 degradation; AID 1321; actives 1.2% (n = 220,000); HeLa Luc-Wee1K328M stability, luciferase luminescence; 100% = proteasome inhibitor MG132 effect; P30291; reporter increase, % at 5 µM;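 active means activation above the mean of all tested compounds plus 3 SD, set per screening run, cut at about 8.8% in these data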;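 further: cells exposed to compound for 20 h before luminescence read; 0% = DMSO alone and 100% = MG132 at 30 µM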
KLK7 zymogen act: activators of human kallikrein-7 zymogen; AID 652039; actives 0.9% (n = 370,000); activation, % at 7 µM; purified proKLK7, EDANS-DABCYL substrate fluorescence; 100% is mature enzyme control, 0% vehicle; P49862;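 active means activation above the mean of all tested compounds plus 3 SD, computed per campaign excluding outliers beyond control limits, cut at about 13% in these data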
Target sequence (P49862 whole entry, looked up): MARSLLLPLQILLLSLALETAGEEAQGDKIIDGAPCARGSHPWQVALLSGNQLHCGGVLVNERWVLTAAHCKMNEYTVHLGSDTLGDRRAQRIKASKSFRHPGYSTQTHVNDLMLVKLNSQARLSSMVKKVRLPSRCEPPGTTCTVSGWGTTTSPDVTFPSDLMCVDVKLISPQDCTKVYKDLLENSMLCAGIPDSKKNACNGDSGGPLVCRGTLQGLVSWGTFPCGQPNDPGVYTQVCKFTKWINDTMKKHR
Runt-CBFb FRET: inhibitors of human RUNX1 Runt domain binding to CBFb. inhibition, % at 20 µM. Cerulean-Runt/Venus-CBFb FRET ratio 530/480, 1 h. Q01196+Q13951. AID 1496. actives 0.46% (n = 220,000);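 active means inhibition over about 50% at 20 µM in the single-dose screen, limit read from the data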;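 further: 0% = DMSO wells and 100% = excess unlabeled CBFb competitor control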
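Buffer or medium: Tris pH 7.5 buffer with BSA. Assay system: Cerulean-labeled Runt domain protein. Amount: each fluorescent fusion protein 100 nM. Read-out basis: loss of energy transfer signal. Incubation: 1 h compound exposure, room temperature. Probe or stimulus: Venus-CBFb binding partner, 100 nM. Detection: FRET, excitation 422 nm, emission at 530 and 480 nm.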
AI-2 QS mod: modulates the Vibrio harveyi AI-2 quorum sensing system. Vibrio harveyi JMH597 AI-2 luminescence/OD600 ratio, 9 h; stronger effect = lower value; strain lacks LuxN and CqsS sensors; 0 = neutral-control median. activity change, % at 7.5 µM. actives 0.4% (n = 300,000). AID 2094; in the data active means activity change below about -75%, passing the limit was not always enough; inconclusive means no clear call, values can overlap the other calls;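 further: luminescence divided by OD600 gain over 9 h not by final OD600 alone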
KLK7 act conf: confirmation of human kallikrein-7 zymogen activators; AID 686949; shares compounds with KLK7 zymogen act; purified proKLK7, EDANS-DABCYL substrate fluorescence; scaled: vehicle 0, mature enzyme 100; activation, % at 7 µM; actives 68% (n = 3,200);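 active means activation, as change over the incubation, above the mean of all tested compounds plus 3 SD, cut at about 13% in these data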
EDANS-DABCYL int: optically interferes with EDANS-DABCYL signal, flagging KLK7 hits | shares compounds with KLK7 zymogen act | EDANS-DABCYL substrate fluorescence interference, no enzyme, 4 h; solvent 0%, active enzyme control 100% | activation, % at 7 µM | actives 80% (n = 3,200);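 active means activation above the all-compound mean plus 3 SD, ignoring values outside control-based bounds, cut at about 4.8% in these data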;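 further: value is the 4 h activation minus the activation read at time zero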
K7 EDANS ctr: EDANS fluorescence interference in dose response, no enzyme; shares compounds with KLK7 zymogen act; EDANS-DABCYL peptide fluorescence interference; EC50, µM; actives 20% (n = 250);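 active means compounds that raise the fluorescence signal in this interference counterscreen, with EC50 at or below 10 µM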;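 further: intact quenched peptide substrate alone read at 355 nm excitation and 520 nm emission; signal is fluorescence gain from T0 to T4 after four hours at room temperature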
* hit, by the source's call. This is a sample that favours compounds with a hit; in the whole collection about 2.9% have one here.

Screening CCCCN(CC)CCNC(=O)c1cc2c(=O)n(C)c3ccccc3c2s1 returned RanGTP-Impb inh 2.4, KLK7 zymogen act 19.1*, AI-2 QS mod 33.9, KLK7 act conf 1.2 and EDANS-DABCYL int -2.0.
Cc1ccc2nc(-c3ccccc3N)[nH]c2c1 was read as RanGTP-Impb inh 5.1, Runt-SMMHC FRET -0.5, Wee1 degr inh 3.8, KLK7 zymogen act 67.8*, Runt-CBFb FRET 2.5, AI-2 QS mod 14.6, KLK7 act conf 4.0 and EDANS-DABCYL int 2.8.
Screening CC1=C(c2ccccc2)[N+](=O)C2(CCCC2)N1[O-] returned RanGTP-Impb inh 0.2, Runt-SMMHC FRET 3.5, Wee1 degr inh -0.5, KLK7 zymogen act -0.4, Runt-CBFb FRET -0.8 and AI-2 QS mod 0.6.
For CCN1c2ccccc2-c2nc3ccccc3n2C1c1ccco1 (configuration not stated) the results were RanGTP-Impb inh -2.3, Runt-SMMHC FRET 25.4, Wee1 degr inh -2.0, KLK7 zymogen act 27.1*, Runt-CBFb FRET 5.5, AI-2 QS mod 20.8, KLK7 act conf -9.2 and EDANS-DABCYL int -13.0.
For COc1cc2ccc(=O)oc2cc1OCC(O)C(C)(C)O (configuration not stated) the results were RanGTP-Impb inh 0.9, Runt-SMMHC FRET 7.5, KLK7 zymogen act 21.0*, Runt-CBFb FRET 4.4, AI-2 QS mod 4.8, KLK7 act conf 32.9* and EDANS-DABCYL int 47.6*.
CN(C(=O)c1cccnc1)c1nnc(-c2ccccn2)s1 was read as RanGTP-Impb inh 1.2, Runt-SMMHC FRET -4.0, Wee1 degr inh 1.1, KLK7 zymogen act 73.3*, Runt-CBFb FRET 0.2, AI-2 QS mod 32.2, KLK7 act conf 38.6* and EDANS-DABCYL int 37.3*.
CCc1nnc(NC(=O)c2cccnc2SC)s1 was read as RanGTP-Impb inh 0.5, Runt-SMMHC FRET 1.4, Wee1 degr inh -0.1, KLK7 zymogen act -0.1, Runt-CBFb FRET -1.2 and AI-2 QS mod 24.7.
For Cc1ccc2cc3cc(C(=O)NCCCN4CCCC4=O)oc3nc2c1 the results were RanGTP-Impb inh 2.3, KLK7 zymogen act 17.4*, AI-2 QS mod 7.1, KLK7 act conf 8.7 and EDANS-DABCYL int 7.5*.
For CC(=O)OC[C@H]1O[C@H](C#Cc2ccc(C(C)(C)C)cc2)C=C[C@H]1OC(=O)Nc1ccccc1 the results were KLK7 zymogen act -0.6.
For O=c1[nH]c(CN2CCN(c3ccccc3Cl)CC2)nc2ccsc12 the results were RanGTP-Impb inh 6.9, Runt-SMMHC FRET -0.5, Wee1 degr inh -3.0, KLK7 zymogen act -0.9, Runt-CBFb FRET 21.7 and AI-2 QS mod 140.4.
Cc1nc2nc(-c3ccccc3)cn2nc1C was read as RanGTP-Impb inh 111.3*, Runt-SMMHC FRET 60.5*, Wee1 degr inh -1.3, KLK7 zymogen act 64.0*, Runt-CBFb FRET 45.6, AI-2 QS mod 16.3, KLK7 act conf 69.8* and EDANS-DABCYL int 72.3*.
For Cn1c(N)c(C(=O)COC(=O)COc2ccc(Cl)cc2Cl)c(=O)n(C)c1=O the results were KLK7 zymogen act -0.6.
For CC(C)(CCO)NC(=S)NC1CC2C=CC1C2 (configuration not stated) the results were RanGTP-Impb inh -0.7, Runt-SMMHC FRET 1.8, Wee1 degr inh -1.0, KLK7 zymogen act 0.2, Runt-CBFb FRET 0.6 and AI-2 QS mod 14.2.
C=CCn1c(=O)c2ccc(C(=O)NCc3ccccc3)cc2n(Cc2ccc(C)cc2)c1=O was read as RanGTP-Impb inh inconclusive, Runt-SMMHC FRET -21.5, Wee1 degr inh -0.9, KLK7 zymogen act -0.5, Runt-CBFb FRET -2.5 and AI-2 QS mod 23.3.
`C=CCn1nnnc1SCC(=O)Nc1cccc(C(F)(F)F)c1` gave RanGTP-Impb inh -1.8, KLK7 zymogen act 0.7 and AI-2 QS mod 0.1.
For CCCCC1C2C(=O)N(c3ccccc3)C(=O)C2ON1c1ccccc1 (configuration not stated) the results were RanGTP-Impb inh -1.9, Runt-SMMHC FRET -1.8, Wee1 degr inh 3.0, KLK7 zymogen act 0.7, Runt-CBFb FRET 0.3 and AI-2 QS mod 14.8.
CCc1nc2c(OCCn3cccc3)cccn2c1N(C)C(=O)c1ccccc1F was read as KLK7 zymogen act -0.5.
`COc1ccc(-c2noc(CSc3nc(N)cc(=O)[nH]3)n2)cc1` gave RanGTP-Impb inh -2.5, Runt-SMMHC FRET -2.8, Wee1 degr inh 6.3, KLK7 zymogen act 0.7, Runt-CBFb FRET 3.3 and AI-2 QS mod -1.9.
Cc1cc2nc(CSc3ccccc3)cc(=O)n2[nH]1 was read as RanGTP-Impb inh 3.1, Runt-SMMHC FRET 13.9, Wee1 degr inh 1.2, KLK7 zymogen act -0.1, Runt-CBFb FRET 13.4 and AI-2 QS mod 18.0.
Screening Cn1c(=O)c2cc(NC(=O)NCc3ccc(F)cc3)ccc2n1C returned KLK7 zymogen act 39.2*, KLK7 act conf 31.1* and EDANS-DABCYL int 35.6*.
`CC1CCCCN1C(=O)c1cc2c(=O)n3ccccc3nc2s1` (configuration not stated) gave RanGTP-Impb inh 1.4, KLK7 zymogen act 31.6*, AI-2 QS mod 18.2, KLK7 act conf 39.6* and EDANS-DABCYL int 39.7*.
`CCc1cc(=O)oc2c3c(cc(OCC(=O)NCCCOC)c12)OC(C)(C)CC3` gave RanGTP-Impb inh 1.8, KLK7 zymogen act 19.1*, AI-2 QS mod 10.4, KLK7 act conf 29.9* and EDANS-DABCYL int 29.0*.
For CC(=O)C1C(c2ccc(Cl)cc2)c2c(noc2C)CC1(C)O (configuration not stated) the results were RanGTP-Impb inh 0.2, Runt-SMMHC FRET -0.3, Wee1 degr inh -2.7, KLK7 zymogen act -0.1 and Runt-CBFb FRET -1.1.
For CC(=O)C1CCC2C3CCC4=CC(=O)C=CC4(C)C3C(=O)CC12C (configuration not stated) the results were KLK7 zymogen act 0.6.

Bioassay records from PubChem.
